Shown is part of a subset that was picked to be rich in hits.
Insulin prom act – TRM-6 insulin promoter activation; TRM-6 cells (human fetal islet line), insulin promoter eGFP reporter, imaging; plate-scaled: unstimulated 0, stimulated control 100; activation, % at 2 µM; hit rate 0.81% among 130,000; AID 1296;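 active = activation at 2 µM above a set limit, confirmed on inspection of the cell images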;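 also: share of cells whose green reporter signal exceeds an intensity cutoff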
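System – TRM-6 insulin promoter–eGFP reporter cells · Probe or stimulus – 0.75 µM tamoxifen as reporter inducer · Dosing – single-point 2 µM compound dose · Incubation – tamoxifen pre-incubation 15 h overnight, then compound exposure 48 h at 37 °C · Measured by – fixed-cell fluorescence microscopy, eGFP plus Hoechst · Evaluation – percent GFP-positive cells normalized to per-plate controls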
Of the large screens only hits and unclear results are named; the others gave an inactive call; [ ] = another dose, or the depositor's remark.

O=C(Oc1ccc(C(=S)N2CCOCC2)cc1)c1ccccc1	none
O=C(NCc1ccccc1)c1ccco1	none
COc1ccc(/C=C/C2=CC(C)(C)NC(=S)N2)cc1OC	none
N#Cc1c(N2CCN(C(=O)c3ccco3)CC2)nc(-c2ccccc2)c2c1CCCC2	none
COC(=O)C1CN(S(=O)(=O)c2ccc(C)cc2)CCN1S(=O)(=O)c1ccc(C)cc1 (stereo not given)	Insulin prom act 136
O=C(Nc1ccnc(-c2ccncc2)n1)c1ccc(F)cc1	Insulin prom act 340
CC(C)CCNC(=O)NC(=O)COC(=O)C1=COCCO1	none
Cc1ccc(C(=O)N2CCN(c3ncccn3)CC2)o1	none
CCOC(=O)c1cc2sc(C)cc2n1CC(=O)N(CC)CC	none
CC(C)(C)NC(=O)C(=O)NCCC1=CCCCC1	none
CCOC(=O)c1c(NC(=O)C2CCN(S(=O)(=O)c3cccs3)CC2)sc(C)c1C	Insulin prom act 454
O=C(COc1ccccc1)N1CCc2ccccc21	none
COc1cc(CNCc2cccs2)ccc1OCC(=O)NC(C)(C)C	Insulin prom act 125
COc1ccc(OC)c(NC(=O)CSc2nc3c(c(=O)n(C)c(=O)n3C)n2C)c1	none
COc1cc(C(=O)OCC(=O)N(C)C)cc(NC(=O)c2ccco2)c1OC	none
Cn1cc(C(=O)Nc2ccc3c(c2)CCC3)cn1	none
COc1cc(NC(=O)CSCC(=O)Nc2cccc(C(F)(F)F)c2)c(Cl)cc1Cl	none
COc1ccc(C(=O)/C=C/c2ccc(OC(=O)c3cc(OC)c(OC)c(OC)c3)cc2)cc1	none
Cc1nn(Cc2ccccc2Cl)c(C)c1C(=O)Nc1nnc(C2CC2)s1	none
COc1ccc(-c2cc(CNS(=O)(=O)c3ccccc3)on2)cc1	none
Cc1ccc(C(=O)C2=C(O)C(=O)N(c3ncccn3)C2c2ccc(Cl)cc2)o1 (stereo not given)	none
CCS(=O)(=O)c1ccc2oc(SCC(=O)NC3CCCC(C)C3C)nc2c1 (stereo not given)	Insulin prom act 92.9
CCOCCCNC(=O)Cn1cc2c(n1)CCCC2	none
COc1ccccc1/C=C1\S/C(=N/NC(=O)c2cccc(Br)c2)NC1=O	none
COc1ccc(NC(=O)CSc2nc3ccccc3c(=O)n2CCCN2CCCCC2)c(OC)c1	none
COc1cc(OC)c(NC(=O)CCNC(=O)Cn2ccc3ccccc3c2=O)cc1Cl	none
COC(=O)c1ccccc1NC(=O)c1noc2c1CC(C(C)(C)C)CC2 (stereo not given)	none
CCNC(=O)CC1C(=O)N(c2ccccc2)C(=O)N1CCc1ccc(OC)c(OC)c1 (stereo not given)	none
CNS(=O)(=O)c1cc(OC)ccc1OC	none
Cc1ccc(S(=O)(=O)N2CCOCC2)cc1NC(=O)Cn1ccsc1=N	none
COc1ccc2c(c1)c(N=O)c(O)n2C	none
O=C(NCCCN1CCOCC1)c1ccc(-n2nc(C(F)(F)F)cc2-c2cccs2)cc1	none
CCC(C)(C(=O)NC1CCCCC1)N(Cc1cccs1)C(=O)c1ccccn1 (stereo not given)	none
CCN1CCN(C2=CC3=CC(=C(C#N)C#N)CCC3CC2)CC1 (stereo not given)	Insulin prom act 614[fluoresces]
COc1ccccc1CNC(=O)C(Cc1c[nH]c2ccccc12)NC(=O)OCc1ccccc1 (stereo not given)	none
COc1ccccc1S(=O)Cc1ccc(C(=O)O)o1 (stereo not given)	none
Cc1ccc(S(=O)(=O)N(CCCO)Cc2cc3c(C)ccc(C)c3[nH]c2=O)cc1	none
COc1ccc(C(=O)NNC2CC(=O)N(Cc3ccccc3)C2=O)cc1OC (stereo not given)	none
O=C(c1ccccc1)N(Cc1ccc(F)cc1)Cc1nc2ccccc2c(=O)[nH]1	none
COc1cc(S(=O)(=O)Nc2ncccc2C)c(OC)cc1Cl	none
COc1ccc(Br)cc1C(=O)Nc1ccc(C(=O)O)cc1	Insulin prom act 341.2
O=C(Nc1ccc(OC(=O)c2ccncc2)cc1)c1ccncc1	none
Cc1nn(C)c(C)c1NC(=O)c1cnn2c(C(F)F)cc(-c3ccccc3)nc12	none
COC(=O)c1sc(NC(=O)C2CCCO2)c(C(=O)OC)c1C (stereo not given)	Insulin prom act 428
COc1ccc(C2C(C(=O)N3CCN(C)CC3)c3cc(OC)c(OC)cc3C(=O)N2C)cc1 (stereo not given)	none
COc1ccc(CNC(=O)Cc2nn(C)c(=O)c3ccccc23)cc1	none
COc1cc(C2(O)CCCCC2C)cc(OC)c1OC (stereo not given)	none
CC(C)N(C(=O)CSc1nc2ccccc2n1Cc1ccccc1F)C(C)C	none
CCCCN(C(=O)Cn1nnc2ccccc21)C(C(=O)NCCOC)c1ccccc1 (stereo not given)	none
CCCOc1ccc(/C(CC)=N/NC(=O)C2(C)CC2(Br)Br)cc1 (stereo not given)	none
Cc1cc(C)c(S(=O)(=O)NCC2CCC(C(=O)NCCCN3CCOCC3)CC2)c(C)c1 (stereo not given)	none
O=C(NCCc1ccccn1)C1CC(=O)N(Cc2ccccc2Cl)C1 (stereo not given)	Insulin prom act 131.3
CCOC(=O)C(=O)c1c(-c2ccccc2)nc2ccccn12	Insulin prom act 450
COc1cc(NC(=O)COC(=O)CSc2ccccc2F)c(C)cc1[N+](=O)[O-]	none
Cc1nn(C)c(C)c1CNC(=O)c1cc2n(n1)C(C(F)(F)F)CC(c1cccs1)N2 (stereo not given)	none
Cc1ccc(N(C(=O)Cn2nnc(-c3ccccc3)n2)C(C(=O)NC2CCCCC2)c2ccccn2)cc1C (stereo not given)	Insulin prom act 344
Cc1cccc(N(C(=O)Cn2nnc3ccccc32)C(C(=O)NCc2ccco2)c2ccncc2)c1C (stereo not given)	none
COc1ccc(N=C2SC(C(=O)N3CCN(c4ccc([N+](=O)[O-])cc4)CC3)CC(=O)N2C)cc1 (stereo not given)	none
COc1ccc(/C=N/n2c(N)nc3ccccc32)cc1OC	none
Cc1ccc(C(=O)NCC(=O)NCC(=O)OCC(=O)c2cccs2)cc1	Insulin prom act 471
CN(CCOC(=O)c1cccc(F)c1)Cc1ccccc1	none
COc1ccc(-c2nnn(Cc3ccccc3F)n2)cc1	Insulin prom act 521
COc1ccc(OCC(=O)NCCc2c[nH]c3ccccc23)cc1	none
Cc1ccc(S(=O)(=O)c2c(C)cc(C)nc2Cl)cc1	none
O=C(NCCN1CCCCCC1)c1ccc(N2CCCC2=O)cc1	none
COc1ccccc1OCc1ccc(C(=O)NC(C)(C)C)o1	none
O=C(Nc1nnc(-c2cccs2)o1)c1ccc(S(=O)(=O)N2CCOCC2)cc1	none
Cc1noc(NS(=O)(=O)c2ccc(NC(=O)CCN3C(=O)c4ccccc4C3=O)cc2)c1C	none
Cc1cccc(C)c1N(CC(=O)N/N=C/c1cc(Br)c(C)o1)S(C)(=O)=O	none
CC(=O)N1CCN(C(=O)CC2OC(=O)c3ccccc32)CC1 (stereo not given)	none
CC(=O)Oc1ccc(N2C(=O)C3C4C=CC(C5CC45)C3C2=O)cc1[N+](=O)[O-] (stereo not given)	none
COc1ccc(CC(=O)Nc2c3c(nn2-c2ccccc2C)CS(=O)C3)cc1 (stereo not given)	Insulin prom act 456.3
Cc1cc(N2CCCC2)ccc1/C=N/n1cnnc1	none
CCCC(=O)Nc1ccc(C(=O)Nc2nnc(COCC)s2)cc1	Insulin prom act 408.3
COc1cc2c(cc1OC)C(C(=O)Nc1cccc(C)n1)C(c1cccnc1)N(C)C2=O (stereo not given)	none
CCc1nc(SCC(=O)Nc2nnc(CC)s2)c2c(C)c(C)sc2n1	Insulin prom act 253.8
COC(=O)COc1ccc(S(=O)(=O)Nc2ccc3c(c2)OCO3)cc1Cl	none
Cc1ccc(S(=O)(=O)CCC(=O)N2CCc3ccccc32)cc1	none
CCOC(=O)N1CCN(C(=O)Cc2cccs2)CC1	none
Cc1ccc(S(=O)(=O)Nc2ccc(N(C)C)cc2)cc1	none
COCCn1c(Cc2ccccc2)nnc1SCc1nc2ccccc2c(=O)[nH]1	none
C/C(=N\N1CCN(C)CC1)c1ccc(OC(F)F)cc1	none
COc1ccc(CN2C(=O)c3cccnc3C2Nc2cc(Cl)c(OC)cc2OC)cc1 (stereo not given)	Insulin prom act 136

Screening results (PubChem)
